From PubChem
Calb FLC: C. albicans growth inhibition with fluconazole, primary screen, CaCi-2 strain, Alamar Blue fluorescence; C. albicans CaCi-2 (fluconazole-resistant clinical isolate) + fluconazole, 48 h; growth inhibition, % (no concentration beside the values); 300,000 tested, 0.57% active; AID 1979, 2009;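 active = growth inhibition above about 58% in most replicates, limit read from the data, passing the limit was not always enough; inconclusive = exactly half the replicates above a set limit; inactive = most replicates below a set limit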;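 note: all wells also contain fluconazole at 8 µg/ml as a sub-toxic cotreatment; 0% = median of DMSO wells and 100% = median of geldanamycin control wells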
NLRP3 yeast inh: NALP3 inflammasome inhibitors in reconstituted yeast, primary screen, luminescence, uHTS; Yeast reconstituted NLRP3/ASC/caspase-1, beta-gal luminescence, 24 h; inhibition, % at 10 µM; 330,000 tested, 0.39% active;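 active = inhibition of 50% or more; inactive = inhibition below 50%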;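 note: plate controls were induced DMSO wells for no effect and uninduced yeast grown without galactose for full effect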
T cruzi inh: inhibitors of intracellular T. cruzi growth, primary screen, luminescence, NIH3T3 host cells | T. cruzi beta-gal in NIH3T3, 90 h | inhibition, % (concentration not given with the values) | 300,000 tested, 1.4% active | AID 1885, 2009;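 active = mean inhibition across valid replicates above about 55%, limit read from the data; inconclusive = mean below that limit but half or more replicates reach it; inactive = mean below it, under half of replicates reach it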;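 note: signal also drops with host cell toxicity which is not excluded here; 0% = plate median of DMSO wells and 100% = zero luminescence signal; higher percent means less beta-gal luminescence so fewer parasites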
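Material: NIH/3T3 host cells with β-galactosidase reporter T. cruzi; Input: 5,000 host fibroblasts per well; Medium: DMEM, 2% fetal bovine serum; Compound: 50 nL DMSO compound solution per well; Schedule: 3 h host attachment, then at least 90 h co-culture; Detection: luminescent β-galactosidase signal after 60 min lysis.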
L major viab: Leishmania major promastigote growth inhibition, primary screen. Leishmania major promastigotes, resazurin fluorescence viability. inhibition, % at 10 µM. 200,000 tested, 9% active. AID 1063, 2008; in the data active = inhibition above about 50%;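 note: promastigotes grown with compound for 44 hours at 28 °C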
NALP1 yeast inh: NALP1 inflammasome inhibitors in reconstituted yeast, colorimetric, S. cerevisiae, triplicate retest; S. cerevisiae NALP1/ASC/caspase-1 growth, X-gal OD620, 72 h; inhibition, % at 10 µM; 280,000 tested, 0.61% active; in the data active = inhibition mostly above about 24%, no sharp cut-off; inactive = mostly below about 32%
PolyA inh: polyadenylation inhibitors in yeast reporter cells, primary screen, luminescence, S. cerevisiae; activity score, % at 12 µM; S. cerevisiae SKY197-pL101 polyadenylation reporter, beta-gal luminescence; efflux-impaired pdr1/pdr3 knockout yeast; score 100 = 6 SD above DMSO; AID 1875, 2009; 300,000 tested, 0.02% active;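 active = lowest replicate activity score at least 50, where 100 means six control SD above control mean; inconclusive = lowest score under 50 but half or more replicates reach 50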;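 note: yeast exposed to compound for 9 h at 30 °C; higher score means more reporter readthrough which indicates perturbed polyadenylation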
Starred values were filed as active, the others as inactive; ? = inconclusive; · = no result shown. Shown is part of a subset that was picked to be rich in hits.

SMILES	Calb FLC	NLRP3 yeast inh	T cruzi inh	L major viab	NALP1 yeast inh	PolyA inh
CCOC(=O)c1c(NC(=O)c2ccco2)n(C2CCCCC2)c2nc3ccccc3nc12	21	19	?	100*	-15	11
CCOC(=O)c1c(-c2ccccc2)oc2ccc(OCC(O)CNCCN(C)C)cc12 (configuration not stated)	-24	19	79*	·	20	3
Cc1cccc(NC(=S)N(CCN(C)C)Cc2cc3cc(C)ccc3[nH]c2=O)c1	-15	0	-6	16	10	9
CC1=NN(C(C#N)c2ccccc2C)C(C)(C)C1 (configuration not stated)	18	-9	-1	-1	7	12
CCOC(=O)c1c(C)[nH]c(C(=O)COC(=O)CNC(=O)c2ccc(Cl)cc2Cl)c1C	-19	5	-8	52*	-6	19
CC1CN(C2CCN(C(=O)c3cccc(Cl)c3)CC2)CC(C)O1 (configuration not stated)	7	22	-3	91*	3	-17
Cc1cc(O)c(C(C)C)cc1C1(c2cc(C(C)C)c(O)cc2C)OC(=O)c2ccccc21	2	16	77*	·	-3	-1
Cn1c(=O)[nH]c(=O)c2c1nc(Br)n2C/C=N/Nc1ccccc1	10	6	2	65*	3	-5
O=C1NC2(CCCCC2)C(=O)N1Cc1cccc(C(F)(F)F)c1	-9	18	-10	98*	-13	5
CCCCNC(=O)CCc1c(C)nc2c(c(C)nn2-c2ccccc2)c1C	-1	15	55*	·	2	17
COc1ccc(C2CC(=O)c3c(C)nc(N4CCN(Cc5ccccc5)CC4)nc3C2)cc1OC (configuration not stated)	9	8	55*	33	9	10
CCOc1ccc(/C=C2/C(=O)N(c3ccc(OC)cc3)C(=S)N2CC(=O)OC)cc1OCC	9	15	18	24	8	1
CN(Cc1ccccc1)c1nc(N)c([N+](=O)[O-])c(NCc2ccccc2)n1	4	2	41	9	30	-60
C=CCNC(=O)c1cc(C(=O)C(C)c2ncc(C(F)(F)F)cc2Cl)c[nH]1 (configuration not stated)	-7	7	3	1	3	-11
CN(CC1CCCN(CCc2ccc(Cl)cc2)C1)C(=O)CC(F)(F)F (configuration not stated)	7	13	37	·	4	5
COc1cc(C(=O)Oc2ccccc2/C=N/NC(=O)c2ccc(C)c(Cl)c2)cc(OC)c1OC	-14	15	55*	7	24	3
CCc1nnc(NC(=O)CN2CCN(Cc3cccc(OC)c3)CC2)s1	5	16	27	·	6	15
Cc1cc(=O)oc2cc(OCc3ccc(C(=O)N4CCN(c5ccc([N+](=O)[O-])cc5)CC4)cc3)ccc12	4	·	21	12	36	-7
CN(C)CCCN(C(=O)c1cc(-c2cccs2)nc2ccccc12)c1nc2c(F)cccc2s1	-3	27	36	·	22	12
COc1cc(CN(C)CC2CCCN(CCc3ccccc3F)C2)cc(Cl)c1OC (configuration not stated)	0	32	58*	·	12	3
CCOc1ccccc1NC(=O)C(NCC1(N2CCCCC2)CCCCC1)c1ccccc1 (configuration not stated)	12	23	36	66*	25	-3
CCCn1c(SCC(=O)O)nc2ccccc21	-3	-5	1	-7	9	4
COc1cccc(OC)c1-c1nn2c(-c3cc(-c4ccccc4)n[nH]3)nnc2s1	7	47	41	61*	-8	10
COC(=O)c1ccc(CN2CCCC(CCC(=O)NCc3ccc(C)o3)C2)cc1 (configuration not stated)	3	-2	69*	77*	-2	-1
CCOc1ccc(NC(=S)N(CCOC)C(C)c2cccnc2)cc1 (configuration not stated)	2	21	13	73*	-5	-8
SMILES	Calb FLC	NLRP3 yeast inh	T cruzi inh	L major viab	NALP1 yeast inh	PolyA inh
O=C(O)c1ccccc1C(=O)NNc1ccc(F)cc1F	-43	18	6	-5	11	-22
Nc1nonc1-n1nnc(C(=O)N/N=C/c2ccc(Cl)cc2Cl)c1CN1CCCCC1	-7	6	-14	·	-6	4
COc1cccc(CN(C)C(=O)CCNC(=O)c2ccc(Br)cc2)c1	-9	13	-22	·	5	9
Cc1c(Cl)c([N+](=O)[O-])nn1CCCC(=O)Nc1cccc(Cl)c1Cl	-1	20	5	4	22	3
Cc1ccc(N(CC(=O)NCCSc2ccccn2)S(C)(=O)=O)cc1	-36	19	16	0	8	13
COc1ccc(-n2nnc3c(SC(C(C)=O)C(=O)N(C)C)ncnc32)cc1 (configuration not stated)	-2	9	-15	·	-9	-5
C=CCNCCOCCOc1ccc(Cl)cc1C(C)(C)C	-64	25	16	100*	27	-10
O=C(Nc1ccc(Cl)c([N+](=O)[O-])c1)c1ccc(NCCCN2CCOCC2)c([N+](=O)[O-])c1	27	20	55*	45	33	-15
COc1ccc2c(c1OC)C(=O)OC2Nc1nc(-c2ccc(-c3ccccc3)cc2)cs1 (configuration not stated)	-12	19	-5	52*	58*	-6
COCCN(C(=O)c1cccc(N2C(=O)CCC2=O)c1)c1nc(-c2ccc([N+](=O)[O-])cc2)cs1	1	12	-3	·	·	6
CC(=O)Nc1ccc(/C=C(\C#N)C(=O)NC2CCCCC2C)cc1 (configuration not stated)	0	16	-11	33	6	2
Cc1ccc(S(=O)(=O)NNC(=O)c2snnc2C)cc1	-13	-9	-5	-5	37*	-2
COc1cnc(-c2ccccn2)nc1Oc1ccc(Cl)cc1	-13	36	-6	71*	9	-32
Cn1c(SCC(=O)Nc2ccc3nc(SCC(=O)N4CCCC4)sc3c2)nnc1-c1ccc(N)cc1	·	·	·	19	6	·
O=C1NCC(c2ccccc2)C1C(=O)N/N=C/c1ccc(Cl)s1 (configuration not stated)	18	-15	17	15	37*	-17
NC(=O)C1CCN(C(=O)CSc2ccsc2[N+](=O)[O-])CC1	·	·	·	2	3	·
Cc1ccc2[nH]c3c(c2c1)CN(C(=O)CN1CCN(Cc2ccc4c(c2)OCO4)CC1)CC3	-1	19	32	95*	20	-3
Cc1cc(Nc2cccc(F)c2)nc(NCc2ccccc2)n1	45	16	50	100*	72*	-5
